High-throughput results from PubChem.
KCNQ1 act = potentiators or activators of KCNQ1 channel, primary screen, cell-based, thallium flux, high-throughput; CHO-K1 KCNQ1, thallium flux FluxOR fluorescence; stronger effect = higher value; B-score at 10 µM; actives 0.35% (n = 310,000);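 active = fluorescence ratio B-score, a plate-corrected score, at least three library SD, with initial intensity B-score within 5 SD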
Target sequence (P51787 whole entry, looked up): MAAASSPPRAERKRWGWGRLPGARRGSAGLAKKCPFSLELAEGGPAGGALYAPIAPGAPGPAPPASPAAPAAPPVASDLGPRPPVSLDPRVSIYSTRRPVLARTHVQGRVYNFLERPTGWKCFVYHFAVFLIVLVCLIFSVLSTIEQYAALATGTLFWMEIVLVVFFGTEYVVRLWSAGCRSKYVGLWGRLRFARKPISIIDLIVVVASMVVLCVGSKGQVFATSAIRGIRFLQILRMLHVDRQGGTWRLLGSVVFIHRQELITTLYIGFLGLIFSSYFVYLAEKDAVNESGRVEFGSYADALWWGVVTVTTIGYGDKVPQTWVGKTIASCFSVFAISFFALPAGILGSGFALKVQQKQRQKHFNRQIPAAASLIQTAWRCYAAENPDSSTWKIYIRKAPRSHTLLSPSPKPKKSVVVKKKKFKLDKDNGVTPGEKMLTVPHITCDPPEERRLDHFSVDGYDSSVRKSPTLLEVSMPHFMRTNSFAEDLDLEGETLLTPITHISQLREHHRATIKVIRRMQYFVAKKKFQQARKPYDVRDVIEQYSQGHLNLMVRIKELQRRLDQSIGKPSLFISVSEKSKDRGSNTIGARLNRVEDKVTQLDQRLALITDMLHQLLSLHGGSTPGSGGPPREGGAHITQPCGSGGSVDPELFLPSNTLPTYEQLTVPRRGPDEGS
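Medium – assay buffer, equal DMSO in all wells · Material – CHO-K1 cell line with stable KCNQ1 potassium channel expression · Signal – kinetic FluxOR thallium fluorescence, 10-s 1-Hz baseline, 110-s post-stimulus read · Compound – single concentration per compound, DMSO matched to controls · Schedule – 37 °C overnight plating, 90-min dark dye load, 20-min compound pretreatment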
KCNQ1 inh = inhibitors of human KCNQ1 channel, primary screen, cell-based, thallium flux, high-throughput | B-score at 10 µM | CHO-K1 KCNQ1, FluxOR thallium flux fluorescence; stronger effect = higher value | actives 1.3% (n = 310,000) | Potassium voltage-gated channel subfamily KQT member 1 (Homo sapiens), P51787 | AID 2642, 2010;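 active = compounds whose thallium flux B-score, printed positive for inhibition, exceeds three library SD while starting fluorescence stays within three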;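 also: channel opened by potassium depolarization with thallium stimulus after 20 min compound exposure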
hERG rescue = hERG rescue from dofetilide block, primary screen, cell-based, CHO-hERG, FluxOR thallium flux, dofetilide IC70. Voltage-gated inwardly rectifying potassium channel KCNH2 (Homo sapiens), Q12809. dofetilide IC70 present. activation (rescue from dofetilide block), less the hit threshold, % at 10 µM. actives 0.51% (n = 310,000). AID 1511, 2009;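 active = activation above the mean of controls blocked by dofetilide plus 5 SD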;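 also: thallium influx through hERG after potassium depolarization seen as dye fluorescence rise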
KCNK9 inh = KCNK9 potassium channel inhibitors, primary screen, HEK293 cells, thallium flux; AID 488922, 2010; Potassium channel subfamily K member 9 (Homo sapiens), Q9NPC2; actives 1.2% (n = 310,000); B-score at 10 µM; FluxOR thallium flux fluorescence; stronger effect = lower value;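 active = ratio B-score over 3 SD below the library mean, with starting fluorescence within 5 SD of its mean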;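 also: negative B-score means less thallium flux so channel inhibition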
KCNK3 block = human KCNK3 channel inhibitors, primary screen, CHO cells, FluxOR thallium flux, B-score; B-score at 10 µM; AID 602410, 2012; actives 0.84% (n = 340,000); FluxOR fluorescence; stronger effect = lower value;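 active = B-score under library mean minus 4 SD, starting fluorescence ratio at most library mean plus 5 SD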;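 also: more negative B-score means stronger inhibition of thallium flux through KCNK3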
* = called active by the depositor; i = inactive; nt = no result given. This is a sample that favours compounds with a hit; in the whole collection about 3.1% have one here.

SMILES	KCNQ1 act	KCNQ1 inh	hERG rescue	KCNK9 inh	KCNK3 block
COc1ccc(CN2CCN(CC3CC3)CC2CCO)c(C)c1C (stereo unspecified)	i	i	-6	i	i
CCC(=O)Oc1ccc2c(c1)O/C(=C\c1ccco1)C2=O	i	6*	-16	i	i
CC(=O)c1cccc(NC(=S)NNC(=O)c2ccc(C)c([N+](=O)[O-])c2)c1	i	i	-7	i	i
O=C(Nc1nc(-c2cc(F)ccc2F)cs1)C1=NN(c2ccccc2)C(=O)CC1	i	i	-12	i	i
CC(Oc1ccc(Cl)cc1Cl)C(=O)Nc1ccc2oc(-c3ccncc3)nc2c1 (stereo unspecified)	i	i	-15	i	-10*
Cn1c(=O)c2c(ncn2CC(=O)N/N=C/C(Cl)=C/c2ccccc2)n(C)c1=O	11*	i	-8	i	i
CCOc1ccc(NC(=O)CN(C)C(=O)CCc2ccccc2Cl)cc1OCC	i	i	-22	i	i
O=[N+]([O-])c1ccc(CNc2cccc(Cl)c2)s1	i	6*	-7	i	i
CC1Nc2ncnc(N3CCN(c4ccccc4)CC3)c2N(Cc2ccc(Br)cc2)C1=O (stereo unspecified)	i	i	-16	-6.7*	i
CCCCc1sc(-c2c(C#N)c(N)nc3c2CCCCC3)cc1[N+](=O)[O-]	i	i	-4	-6.7*	i
Cc1ccnc(N2C(=O)c3cccc4c([N+](=O)[O-])ccc(c34)C2=O)c1	i	7*	-13	i	i
COC(=O)c1sccc1NC(=O)Nc1ccc(C)c(C)c1	i	i	-11	i	i
Cc1ccc2nc(C(=O)N3CCc4c([nH]c5ccccc45)C3c3ccccn3)cn2c1 (stereo unspecified)	i	i	-4	i	i
CN(C)c1cccc(C(=O)N2CCCC(C(=O)c3cc(F)ccc3F)C2)c1 (stereo unspecified)	38*	i	-18	i	i
c1ccc(-c2noc(CN3CCN(c4ccccc4)CC3)n2)cc1	i	i	-10	i	i
COc1ccc(C)cc1NC(=O)C(OC(=O)CNC(=O)c1ccc(Oc2ccccc2)cc1)c1ccccc1 (stereo unspecified)	i	i	-15	-7.9*	i
O=[N+]([O-])c1cnc(Sc2ccncn2)s1	i	i	-29	i	i
O=c1c(Cc2ccc(Cl)cc2Cl)c(O)ccn1Cc1ccncc1	i	i	-4	i	i
c1ccc2c(N3CCCCCC3)nc(-c3ccncc3)nc2c1	i	i	-16	-6.6*	i
C[C@H](CO)N1C[C@H](C)[C@@H](CN(C)Cc2ccc(Oc3ccccc3)cc2)Oc2c(NS(=O)(=O)c3cn(C)cn3)cccc2C1=O	nt	nt	nt	nt	i
Cc1cc(C)n(CCC(=O)N2CCCC(Nc3ccc(F)cc3)C2)n1 (stereo unspecified)	i	i	-3	i	i
COc1cc(OC)cc(-c2nc3ccccc3c(=O)n2OC(=O)c2ccc(C)c(C)c2)c1	i	7*	-3	i	i
O=C(NCc1ccc2c(c1)OCO2)C1CC(=O)N(C2CCCCCC2)C1 (stereo unspecified)	i	i	5.4*	i	i
O=C1/C(=C/c2ccc(N3CCOCC3)o2)SC(=Nc2ccccc2)N1CCc1c[nH]c2ccccc12	i	7*	-29	i	i
Cc1cnc(NC(=O)Nc2ccccc2)c(C)n1	i	i	-3	i	i
SMILES	KCNQ1 act	KCNQ1 inh	hERG rescue	KCNK9 inh	KCNK3 block
O=C1C=C(NCc2ccccc2)c2ccccc2C1=O	12*	i	-13	i	i
Cc1cc(/C=N/n2cnnc2)c(C)n1-c1ccc(Cl)cc1Cl	10*	i	-11	i	i
Cc1c(Cl)cccc1NC(=O)CCN1C(=O)C2CC=CCC2C1=O (stereo unspecified)	i	i	-11	i	i
CC1(C)CC(=O)C2=C(C1)OC1=C(C(=O)CC(C)(C)C1)C2c1ccc(O)cc1O	i	7*	-42	-7*	i
C/C(Cl)=C\Cn1c(O)c(N=NC(N)=S)c2cc(Br)ccc21	19*	i	26*	i	i
Cc1cc(C)n(CCC(=O)N/N=C/c2ccc(Cl)c([N+](=O)[O-])c2)n1	i	7*	-12	i	i
C=CCNC(=O)N1CCc2[nH]c3ccc(F)cc3c2C1	i	i	-4	i	i
CCN1CCN=C1Nc1ccccc1	nt	nt	nt	nt	i
CC(CN(C)Cc1ccccc1)OC(=O)c1cccs1 (stereo unspecified)	i	i	47*	i	i
Cn1nc(-c2ccccc2)c(CSc2ccccc2)c1Cl	i	i	-7	-7.3*	i
COC(=O)c1ccc(/C=C/c2ccc3cccc(OC)c3n2)cc1	i	i	44*	i	i
COc1ccccc1CNCc1cccc(Oc2ccccc2)c1	8*	i	-15	i	i
O=C(O/N=C\c1ccc(N2CCCCC2)c([N+](=O)[O-])c1)c1ccc(Cl)cc1Cl	i	i	-8	i	i
O=C(NCc1ccco1)c1ccc(S(=O)(=O)N2CCCc3ccccc32)cc1	i	i	-9	-6.9*	i
CCCSC(=S)c1c(C)[nH]n(-c2ccccc2)c1=O	16*	i	27*	i	i
Cc1c(-c2nc(-c3ccncc3)no2)cccc1[N+](=O)[O-]	11*	i	-4	i	i
CNC(=S)Nc1cccc([N+](=O)[O-])c1	i	i	-6	i	i
O=C(C1CCC(=O)N(C2CC2)C1)N1CCC(Oc2cccc(C(F)(F)F)c2)CC1 (stereo unspecified)	i	i	-19	i	i
N#CC1=C(N)Oc2n[nH]c(-c3ccccc3)c2C1c1cccnc1 (stereo unspecified)	i	i	-11	i	i
CCOC(=O)C1CCN(c2ncnc3c2oc2ccccc23)CC1	i	i	-19	i	-9.9*
CC(=O)OCCNc1cc(Sc2nc3ccccc3[nH]2)c2nonc2c1[N+](=O)[O-]	i	7*	-33	-8.1*	i
CCOC(=O)c1c(-c2ccccc2)csc1NC(=O)C(C)NCc1ccco1 (stereo unspecified)	i	7*	-13	i	i
